Laboratory results: ChEMBL document CHEMBL4725302, “Isosteres of ester derived glucose uptake inhibitors” (Bioorg Med Chem Lett, 2020)

Experiments:
A549 = test: Antitumor activity in human A549 cells xenografted in NU/J mouse assessed as reduction in tumor volume at 10 mg/kg, ip administered for 10 weeks and measured for every 7 day relative to control; type: functional; set-up: scale not given: the % may be the effect or the level left
[1] = Stability in human serum assessed as reduction in A549 cell viability at 30 uM measured upto 12 hrs by resazurin assay; type: cell-free
Summary of the method: (§1)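 Compound at 30 µM preincubated at 37 °C in DMEM with 10% FBS and 1% Pen/Strep for 0, 1, 2, 4, 6, 9, 12, 24, 48 and 72 h. This medium then applied for 24 h to 5 x 10^3 A549 cells (grown overnight, washed twice with PBS). Resazurin added for 30 min, fluorescence Ex 560/Em 590, normalized to DMSO mock.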

NCI-H1299 [2] = test: Antiproliferative activity against human NCI-H1299 cells assessed as reduction in cell viability at 30 uM incubated for 48 hrs by MTT assay relative to control; type: functional
Summary of the method: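 H1299 cells seeded at 5,000 per well, exposed in hexads to compound at 30 µM or DMSO (<0.5% v/v) for 48 h. MTT then added for 4 h and absorbance read at 570 nm. Conditions run in triplicate, quadruplicate or hexad, experiment repeated at least once; mean ± standard deviation.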

[3] = Inhibition of glucose uptake in human NCI-H1299 cells at 30 uM incubated for 10 mins followed by […][3H]2-deoxyglucose and glucose addition and measured after 30 mins by scintillation counting method relative to control; type: functional; settings: NCI-H1299, 10 min
Summary of the method: (§2)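 H1299 cells held 2 h in serum-free medium, then 30 min in KRP buffer. Treated ±30 µM compound for 10 min, then 37 MBq/L [3H]2-deoxyglucose plus 1 mmol/L glucose in KRP for 30 min uptake. Washed twice with ice-cold PBS, lysed in NaOH, radioactivity by scintillation counting. Replicates triplicate to hexad, repeated at least once; mean ± standard deviation.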

[4] = Stability in human serum assessed as compound remaining incubated for 1 hr; type: ADME, cell-free; settings: read-out: Stabilty
[5] = Stability in human serum assessed as reduction in A549 cell viability at 30 uM measured upto 72 hrs by resazurin assay; type: cell-free; summary of the method: as §1
[6] = Inhibition of glucose uptake in human NCI-H1299 cells incubated for 10 mins followed by […][3H]2-deoxyglucose and glucose addition and measured after 30 mins by scintillation counting method; type: functional, cell-based; summary of the method: as §2
NCI-H1299 [7] = test: Antiproliferative activity against human NCI-H1299 cells assessed as reduction in cell viability incubated for 48 hrs by MTT assay; type: functional, cell-based; settings: NCI-H1299, 48 h

O=C(Oc1cccc(F)c1OC(=O)c1cccc(O)c1)c1cccc(O)c1
Activity (A549): 70% | Stabilty [1]: Unstable | inhibition at 30 µM (NCI-H1299 [2]): 56.9% | inhibition at 30 µM [3]: 92.8% | remaining at 1 h [4]: 25%

Cc1ccc(C(=O)Nc2ccc(Cl)cc2NC(=O)c2ccc(C)c(O)c2)cc1O
inhibition at 30 µM (NCI-H1299 [2]): 55% | inhibition at 30 µM [3]: 84.8%

O=C(Nc1ccc(Cl)cc1NC(=O)c1cc(O)ccc1Cl)c1cc(O)ccc1Cl
inhibition at 30 µM (NCI-H1299 [2]): 45.3% | inhibition at 30 µM [3]: 89.9%

O=C(Nc1ccc(Cl)cc1NC(=O)c1ccc(Br)c(O)c1)c1ccc(Br)c(O)c1
inhibition at 30 µM (NCI-H1299 [2]): 54.6% | inhibition at 30 µM [3]: 97.3%

Cc1ccc(O)cc1CNc1ccc(Cl)cc1NCc1cc(O)ccc1C
inhibition at 30 µM (NCI-H1299 [2]): 46.3% | inhibition at 30 µM [3]: 82.9%

Oc1cc(CNc2ccc(Cl)cc2NCc2ccc(Cl)c(O)c2)ccc1Cl
inhibition at 30 µM (NCI-H1299 [2]): 70.9% | inhibition at 30 µM [3]: 52.4%

O=C(Nc1ccc(Cl)cc1NC(=O)c1ccc(Cl)c(O)c1)c1ccc(Cl)c(O)c1
inhibition at 30 µM (NCI-H1299 [2]): 19% | inhibition at 30 µM [3]: 85.2%

O=C(Nc1ccc(Cl)cc1NC(=O)c1ccc(F)c(O)c1)c1ccc(F)c(O)c1
inhibition at 30 µM (NCI-H1299 [2]): 25.7% | inhibition at 30 µM [3]: 47.8%

Oc1cccc(SCc2cccc(F)c2CSc2cccc(O)c2)c1
inhibition at 30 µM (NCI-H1299 [2]): -2% | inhibition at 30 µM [3]: 98.1%

Oc1cccc(CNc2ccc(F)cc2NCc2cccc(O)c2)c1
inhibition at 30 µM (NCI-H1299 [2]): 37.7% | inhibition at 30 µM [3]: 39.2%

O=C(Nc1ccc(Cl)cc1NC(=O)c1cc(O)cc(Cl)c1)c1cc(O)cc(Cl)c1
inhibition at 30 µM (NCI-H1299 [2]): 61.3% | inhibition at 30 µM [3]: 60.6%

Oc1cc(Cl)cc(CNc2ccc(Cl)cc2NCc2cc(O)cc(Cl)c2)c1
inhibition at 30 µM (NCI-H1299 [2]): 47.6% | inhibition at 30 µM [3]: 81.7%

O=C(Nc1ccc(Cl)cc1NC(=O)c1cccc(O)c1)c1cccc(O)c1
inhibition at 30 µM (NCI-H1299 [2]): 5.9% | inhibition at 30 µM [3]: 83.7%

Cc1ccc(O)cc1C(=O)Nc1ccc(Cl)cc1NC(=O)c1cc(O)ccc1C
inhibition at 30 µM (NCI-H1299 [2]): 21% | inhibition at 30 µM [3]: 21%

Oc1cccc(OCc2cccc(F)c2COc2cccc(O)c2)c1
inhibition at 30 µM (NCI-H1299 [2]): -1.4% | inhibition at 30 µM [3]: 89.5%

Oc1cccc(COc2cccc(F)c2OCc2cccc(O)c2)c1
inhibition at 30 µM (NCI-H1299 [2]): 10.6% | inhibition at 30 µM [3]: 92.6%

[O-][S+](Cc1cccc(F)c1C[S+]([O-])c1cccc(O)c1)c1cccc(O)c1 (configuration not stated)
inhibition at 30 µM (NCI-H1299 [2]): 0.2% | inhibition at 30 µM [3]: 17.2%

Cc1ccc(CNc2ccc(Cl)cc2NCc2ccc(C)c(O)c2)cc1O
Stabilty [5]: Stable | IC50 [6]: 1900 nM | inhibition at 30 µM (NCI-H1299 [2]): 77.5% | inhibition at 30 µM [3]: 93.7% | IC50 (NCI-H1299 [7]): 7 µM

O=S(=O)(Cc1cccc(F)c1CS(=O)(=O)c1cccc(O)c1)c1cccc(O)c1
inhibition at 30 µM (NCI-H1299 [2]): 11.8% | inhibition at 30 µM [3]: 61.4%

Oc1cccc(CNc2ccc(Cl)cc2NCc2cccc(O)c2)c1
inhibition at 30 µM (NCI-H1299 [2]): 56.6% | inhibition at 30 µM [3]: 52.2%

O=C(Nc1ccc(F)cc1NC(=O)c1cccc(O)c1)c1cccc(O)c1
inhibition at 30 µM (NCI-H1299 [2]): 5.7% | inhibition at 30 µM [3]: 89.7%

COc1ccc(C(=O)Nc2ccc(Cl)cc2NC(=O)c2ccc(OC)c(O)c2)cc1O
inhibition at 30 µM (NCI-H1299 [2]): 26% | inhibition at 30 µM [3]: 39.5%

Oc1cccc(CNc2cccc(F)c2NCc2cccc(O)c2)c1
inhibition at 30 µM (NCI-H1299 [2]): 5% | inhibition at 30 µM [3]: 54.8%

Cc1cc(O)cc(C(=O)Nc2ccc(Cl)cc2NC(=O)c2cc(C)cc(O)c2)c1
inhibition at 30 µM (NCI-H1299 [2]): 84.7% | inhibition at 30 µM [3]: 61.4%

O=C(Nc1cccc(F)c1NC(=O)c1cccc(O)c1)c1cccc(O)c1
inhibition at 30 µM (NCI-H1299 [2]): 33.4% | inhibition at 30 µM [3]: 20%

Oc1cc(CNc2ccc(Cl)cc2NCc2ccc(Br)c(O)c2)ccc1Br
inhibition at 30 µM (NCI-H1299 [2]): 74.1% | inhibition at 30 µM [3]: 69.1%

Cc1cc(O)cc(CNc2ccc(Cl)cc2NCc2cc(C)cc(O)c2)c1
inhibition at 30 µM (NCI-H1299 [2]): 60.4% | inhibition at 30 µM [3]: 75%

COc1ccc(CNc2ccc(Cl)cc2NCc2ccc(OC)c(O)c2)cc1O
inhibition at 30 µM (NCI-H1299 [2]): 22% | inhibition at 30 µM [3]: 42.2%

Oc1cc(CNc2ccc(Cl)cc2NCc2ccc(F)c(O)c2)ccc1F
inhibition at 30 µM (NCI-H1299 [2]): 22.1% | inhibition at 30 µM [3]: 24.1%

O=C(Oc1cccc(O)c1)c1cccc(F)c1C(=O)Oc1cccc(O)c1
inhibition at 30 µM (NCI-H1299 [2]): 15.3% | inhibition at 30 µM [3]: 78.2%

Oc1cccc(COc2ccc(Cl)cc2OCc2cccc(O)c2)c1
inhibition at 30 µM (NCI-H1299 [2]): 14.3% | inhibition at 30 µM [3]: 91.2%

Oc1ccc(Cl)c(CNc2ccc(Cl)cc2NCc2cc(O)ccc2Cl)c1
inhibition at 30 µM (NCI-H1299 [2]): 70.8% | inhibition at 30 µM [3]: 80.7%

Oc1cccc(CCc2cccc(F)c2CCc2cccc(O)c2)c1
inhibition at 30 µM (NCI-H1299 [2]): -22.7% | inhibition at 30 µM [3]: 60.7%
